Laboratory results reported in ChEMBL document CHEMBL4732146, “Nitric oxide-donating and reactive oxygen species-responsive prochelators based on 8-hydroxyquinoline as anticancer agents” (Eur J Med Chem, 2021).
pIC50: −log10 of the molar value. Active and inactive are the calls of the source. No cut-off for these calls is given here.

Columns and labels:
[1] = Prodrug activation in ClO- at 100 uM measured after 1 hr by RP-HPLC analysis
Method in brief: (§1)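 Compound (100 µM) incubated at 37 °C for 1 h with one of: ROS species (1 mM), NO solution (1 mM), GSH (200 µM), CuCl₂ (10 µM) or FeCl₃ (10 µM). Percent decomposed was determined by RP-HPLC (ODS column, 0.1% TFA water/methanol gradient, 1 mL/min, 256 nm).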

[2] = tested on: SW1990; assay: Cytotoxicity against human SW1990 cells assessed as reduction in cell viability measured after 48 hrs in presence of FeCl3 by MTT assay; assay type: functional, cell-based; conditions: SW1990, 48 h
Method in brief: (§2)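 Cells seeded 6 × 10⁴ per well, cultured 24 h at 37 °C under 5% CO₂, then exposed to compound for 48 h, with or without 50 µM CuCl₂ or FeCl₃ co-incubation. MTT added for 4 h at 37 °C, formazan dissolved in DMSO, A490 read. IC50 reported as mean (SD), n = 3.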

[3] = Cytotoxicity against human RWPE2 cells assessed as reduction in cell viability measured after 48 hrs by MTT assay; assay type: cell-based; conditions: RWPE2, 48 h; method in brief: as §2
[4] = Stability of compound in DMEM with 10% fetal bovine serum assessed as parent compound remaining measured after 24 hrs by RP-HPLC analysis; assay type: cell-free
Method in brief: (§3)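 Compound (1 µM) stirred at 37 °C either in PBS (pH 5.0, 7.4 or 10.0) containing 5% DMSO or in DMEM with 10% FBS. Aliquots were analysed by RP-HPLC (0.1% TFA water/methanol gradient, 256 nm) for remaining intact compound, up to 24 h.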

[5] = Stability of compound in pH 10 PBS buffer assessed as parent compound remaining measured after 24 hrs by RP-HPLC analysis; assay type: physicochemical; conditions: read-out: Stabilty; method in brief: as §3
[6] = Stability of compound in pH 7.4 PBS buffer assessed as parent compound remaining measured after 24 hrs by RP-HPLC analysis; assay type: physicochemical; conditions: read-out: Stabilty; method in brief: as §3
[7] = tested on: SW1990; assay: Induction of apoptosis in human SW1990 cells at 12 uM measured after 24 hrs in presence of ROS quencher NAC by Annexin V-FITC/propidium iodide staining based flow cytometry; assay type: functional, cell-based
Method in brief: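 SW1990 cells seeded 5 × 10⁵ per well and grown 24 h, then treated 24 h at 8 or 12 µM. Optional 1 h pretreatment with 20 mM NAC or 50 µM carboxyl-PTIO before 12 µM treatment. Cells stained with annexin V-FITC 15 min and PI 5 min at room temperature in the dark, then analysed by flow cytometry. Mean ± SD, n = 3.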

[8] = tested on: PANC-1; assay: Cytotoxicity against human PANC-1 cells assessed as reduction in cell viability measured after 48 hrs by MTT assay; assay type: functional, cell-based; conditions: PANC-1, 48 h; method in brief: as §2
[9] = Drug metabolism in human SW1990 cells assessed as nitric oxide release at 8 to 12 uM measured after 24 hrs by DAF-FM DA probe based flow cytometry; assay type: ADME, cell-based; conditions: sw1990, 24 h, dose 8-12 µM
Method in brief: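 SW1990 cells at 80% confluence loaded with 5 µM DAF-FM DA for 20 min at 37 °C, rinsed, then incubated with compound. Optional 1 h pretreatment with 50 µM carboxyl-PTIO before 12 µM treatment. Fluorescence read by flow cytometry (ex 495 / em 515 nm). Mean ± SD, n = 3.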

[10] = Prodrug activation in peroxynitrite ONOO- assessed as drug decomposition at 100 uM measured after 1 hr by RP-HPLC analysis; method in brief: as §1
[11] = tested on: SW1990; assay: Cytotoxicity against human SW1990 cells assessed as reduction in cell viability measured after 48 hrs in presence of CuCl2 by MTT assay; assay type: functional, cell-based; conditions: SW1990, 48 h; method in brief: as §2
[12] = Drug metabolism in human SW1990 cells assessed as nitric oxide release by measuring increase in 3-nitrotyrosine-containing cytochrome-c expression at 8 to 12 uM measured after 24 hrs by Western blot analysis; assay type: ADME, cell-based; conditions: sw1990, 24 h
Method in brief: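 SW1990 cells treated 24 h, or pretreated 1 h with carboxyl-PTIO (50 µM) before 24 h treatment. Mitochondrial proteins extracted and lysed (30 µg/lane), run on SDS-PAGE, blotted to PVDF and probed with anti-3-nitrotyrosine antibody. Mean ± SD, n = 3.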

[13] = Prodrug activation in tBuO at 100 uM measured after 1 hr by RP-HPLC analysis; method in brief: as §1
[14] = tested on: PANC-1; assay: Cytotoxicity against human PANC-1 cells assessed as reduction in cell viability measured after 48 hrs in presence of CuCl2 by MTT assay; assay type: functional, cell-based; conditions: PANC-1, 48 h; method in brief: as §2
[15] = tested on: SW1990; assay: Induction of apoptosis in human SW1990 cells assessed as decrease in Bcl-2 expression at 8 to 12 uM measured after 24 hrs by Western blot analysis; assay type: functional, cell-based; conditions: dose 8-12 µM
Method in brief: (§4)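 SW1990 cells seeded 5 × 10⁵ per well and grown 24 h at 37 °C, then treated 24 h. Lysates quantified by BCA, resolved by SDS-PAGE and transferred to nitrocellulose. Blocked in 5% milk, probed overnight at 4 °C for cleaved caspase-3, cleaved caspase-9, Bax and Bcl-2, then HRP secondary 2 h. ECL detection.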

[16] = tested on: SW1990; assay: Induction of apoptosis in human SW1990 cells assessed as increase in Bax-2 expression at 8 to 12 uM measured after 24 hrs by Western blot analysis; assay type: functional, cell-based; conditions: dose 8-12 µM; method in brief: as §4
[17] = Cytotoxicity against human H6C7 cells assessed as reduction in cell viability measured after 48 hrs by MTT assay; assay type: cell-based; conditions: H6C7, 48 h; method in brief: as §2
[18] = Stability of compound in presence of Cu2+ at 100 uM measured after 1 hr by RP-HPLC analysis; assay type: physicochemical; method in brief: as §1
[19] = tested on: SW1990; assay: Cell cycle arrest in human SW1990 cells assessed as increase in accumulation at G1-phase at 12 uM measured after 24 hrs by propidium iodide staining based flow cytometry; assay type: functional
Method in brief: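 SW1990 cells seeded 5 × 10⁵ per well, grown 24 h, then treated 24 h. Washed in ice-cold PBS, fixed ≥24 h in ice-cold 70% alcohol, RNase A treated, PI-stained 30 min at 4 °C in the dark. DNA content read by flow cytometry to give cycle distribution. Mean ± SD, n = 3.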

[20] = Metal chelating activity assessed as compound-Cu2+ complex formation by measuring intracellular HO level in human SW1990 cells at 10 uM measured after 1 hr in presence of CuCl2 and HO radical scavenger tempol by HO probe based confocal laser scanning microscopic analysis; assay type: cell-based
Method in brief: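 SW1990 cells at 80% confluence were loaded with 20 µM HO· probe at 37 °C for 30 min and rinsed. They then received 50 µM CuCl₂, followed by 10 µM compound for 1 h. For the scavenger arm, 1 mM tempol was given for 30 min before CuCl₂. CLSM imaging at λex 570 / λem 650 nm gave mean intensity; n = 3.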

[21] = tested on: SW1990; assay: Induction of apoptosis in human SW1990 cells assessed as increase in cleaved caspase-9 expression at 8 to 12 uM measured after 24 hrs by Western blot analysis; assay type: functional, cell-based; conditions: dose 8-12 µM; method in brief: as §4
[22] = Metal chelating activity assessed as compound-Cu2+ complex formation at 50 uM measured after 40 mins in absence of H2O2 by UV spectrophotometric method
Method in brief: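 Stock in DMSO diluted into PBS (10 mM, pH 7.4) to a final 50 µM, with 50 µM CuCl₂ added and no H₂O₂. UV spectrum recorded over 40 min at room temperature.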

Drug metabolism [1]: Metabolite_Notdetected
remaining at 24 h [5]: > 80%
remaining at 24 h [6]: > 80%
Drug metabolism [9]: Metabolite_Detected
Drug degradation [10]: 20.8%
Drug metabolism [12]: Metabolite_Detected
Drug metabolism [13]: Metabolite_Notdetected
Stabilty [18]: Stable
Activity [22]: inactive
SMILES: O=C(NCCCOc1no[n+]([O-])c1S(=O)(=O)c1ccccc1)c1ccc2cccc(OCc3ccc(B(O)O)cc3)c2n1
pIC50 [2]: 4.81
pIC50 [3]: 4.45
Stability [4]: > 80%
Activity [7]: inactive
pIC50 [8]: 4.98
pIC50 [11]: 5.92
pIC50 [14]: 5.77
Activity [15]: Active
Activity [16]: Active
pIC50 [17]: < 4.30
Activity [19]: Active
Activity [20]: inactive
Activity [21]: Active
